Measured values from different studies.
Compare with care: the assays were run in different laboratories.

SMILES	target or system	test	system	conditions	quantity	value
COc1ccc(C(=O)CSc2nc(C)cc(C)c2C#N)cc1	Leishmania infantum	parasite growth	mouse Macrophage	intracellular, amastigote	EC50	25.2 µM
CC(=NNC(=O)COc1ccc2c(C)c(Cc3ccccc3)c(=O)oc2c1C)c1ccc(Br)cc1	HCT-116	cell growth or viability, MTT		6.3 µg/mL	viability	49.9%
Cl.O=C(O)CNC(=O)c1ccc(NC(=O)c2cc(Br)c(Br)[nH]2)c(N2CCNCC2)c1	Klebsiella aerogenes	microbial growth, broth dilution	ATCC13408		MIC	> 32 µg/mL
C=CC(=O)NC1CCN(c2ncc3ncnc(Nc4ccc(Oc5ccc6c(c5)ncn6C)c(C)c4)c3n2)CC1	HCC15	cell growth or viability			EC50	0.22 µM
Cc1[nH]c(C(=O)Nc2ccc(C(=O)NCC(=O)O)cc2N2CC[C@H](NC(=O)OC(C)(C)C)C2)c(Cl)c1Cl	Klebsiella aerogenes	microbial growth, broth dilution	ATCC13408		MIC	> 32 µg/mL
Cc1cc(C)c(C#N)c(SCC(=O)c2ccccn2)n1	Leishmania infantum	parasite growth	mouse Macrophage	intracellular, amastigote	EC50	45.5 µM
O=C(O)c1ccccc1Nc1cccc(C(F)(F)F)c1	U-87 MG	cell growth or viability, SRB		48 h	GI50	> 30 µM
Cl.N[C@H]1CCN(c2cc(C(=O)NCC(=O)O)ccc2NC(=O)c2cc(Br)c(Br)[nH]2)C1	Klebsiella aerogenes	microbial growth, broth dilution	ATCC13408		MIC	> 32 µg/mL
Cc1cc(C)nc(SCC(=O)c2cccs2)n1	Leishmania infantum	parasite growth	mouse Macrophage	intracellular, amastigote	EC50	> 64 µM
CC(C)(C)OC(=O)N[C@H]1CCN(c2cc(C(=O)NCC(=O)O)ccc2NC(=O)c2cc(Br)c(Br)[nH]2)C1	Klebsiella aerogenes	microbial growth, broth dilution	ATCC13408		MIC	> 32 µg/mL
C=CC(=O)c1cccnc1Nc1cccc(C(F)(F)F)c1	U-87 MG	cell growth or viability, SRB		48 h	GI50	7.51 µM
CNc1ccnc(SCC(=O)c2ccccc2)c1C#N	Leishmania infantum	parasite growth	mouse Macrophage	intracellular, amastigote	EC50	> 64 µM
